# Measured values collected from several papers.
# Compare with care: the assays were run in different laboratories.
# CA9: Carbonic anhydrase 9 (CA9, Homo sapiens, UniProt Q16790)
# Adora1: Adenosine receptor A1 (Adora1, Rattus norvegicus, UniProt P25099)
# gyrB: DNA gyrase subunit B (gyrB, Escherichia coli, UniProt P0AES6)
# Melanocortin receptor 5: Melanocortin receptor 5 (Mus musculus, UniProt P41149)
Structure (SMILES),target,test,setting,measurement,result
COc1ccc(-c2nsc(NC(=O)[C@@H]3C[C@H]3C)c2C)cc1,"Metabotropic glutamate receptor 1 (GRM1, Homo sapiens, UniProt Q13255)","calcium signal, agonist",,EC50,> 25000 nM
NS(=O)(=O)c1ccc(NC(=O)NCc2cccc(NC(=O)C3CC3)c2)cc1,CA9,"enzyme activity, inhibitor",,IC50,55 nM
CCCN1CCCn2c1nc1c2c(=O)n(C)c(=O)n1C,Adora1,"ligand displacement, radioligand",cell membranes,Ki,3870 nM
NS(=O)(=O)c1ccc(O)c(C(=O)N(Cc2ccc(O)cc2)Cc2ccco2)c1,CA9,"enzyme activity, inhibitor",,IC50,152 nM
CCCCCC(C)N1CCCn2c1nc1c2c(=O)n(C)c(=O)n1C (stereo not shown),Adora1,"ligand displacement, radioligand",cell membranes,Ki,> 25000 nM
CO[C@@]1(NC(=O)C2SC(=C(C(N)=O)C(=O)O)S2)C(=O)N2C(C(=O)O)=C(CSc3nnnn3C)CS[C@@H]21 (stereo partly shown),"Phosphatidylethanolamine-binding protein 1 (Homo sapiens, UniProt P30086)",binding,,Kd,35800 nM
Cc1cnc(-c2ccc(-c3ccc(NC(=O)Nc4c(F)cc(F)cc4F)cc3F)c3c2C(=O)NC3)[nH]1,"Serine/threonine-protein kinase 26 (STK26, Homo sapiens, UniProt Q9P289)","binding, competition with immobilised ligand",,Kd,8.2 nM
O=C(O)c1cccc(CCNC(=O)c2cc3ccccc3[nH]c2=O)c1,gyrB,"binding, ITC",,Kd,1400 nM
N=C(N)NCCC[C@H](N)C(=O)N[C@@H](Cc1ccccc1)C(=O)NCC(=O)O,Melanocortin receptor 5,"reporter gene, agonist",,EC50,> 100000 nM
CNc1cccc2cc(C(=O)NCCc3ccc(C(=O)O)cc3)c(=O)[nH]c12,gyrB,"binding, ITC",,Kd,23 nM
N=C(N)NCCC[C@H](NC(=O)[C@H](CC(=O)O)NC(=O)[C@H](Cc1c[nH]c2ccccc12)NC(=O)[C@H](CCCNC(=N)N)NC(=O)[C@H](Cc1ccccc1)NC(=O)[C@H](Cc1c[nH]cn1)NC(=O)CN)C(=O)N[C@@H](Cc1ccccc1)C(=O)NCC(=O)O,Melanocortin receptor 5,"reporter gene, agonist",,EC50,290 nM
CN(Cc1ccc(C(=O)O)cc1NC(=O)c1cc2ccccc2[nH]c1=O)C1CCCCC1,gyrB,"binding, ITC",,Kd,3900 nM
CCS(=O)(=O)Nc1ccc(Nc2c3ccccc3nc3cc(NC(=O)CCCC[C@@H]4SC[C@@H]5NC(=O)N[C@@H]54)ccc23)c(OC)c1,"Lymphocyte antigen 6K (Homo sapiens, UniProt Q17RY6)","binding, SPR",,Kd,4700 nM
Cc1cccnc1C(=O)Nc1ccc(N2C(=O)c3ccccc3C2=O)c(Cl)c1,"Metabotropic glutamate receptor 4 (GRM4, Homo sapiens, UniProt Q14833)","calcium signal, agonist",,EC50,> 10000 nM
Cc1cc2nc3c(=O)[nH]c(=O)nc-3n(C[C@H](O)[C@H](O)[C@H](O)COP(=O)(O)OP(=O)(O)OC[C@H]3O[C@@H](n4cnc5c(N)ncnc54)[C@H](O)[C@@H]3O)c2cc1C,"RNA-binding protein 14 (Homo sapiens, UniProt Q96PK6)",binding,lysate,Kd,32 nM
CC(C)NC[C@@H](C(=O)N1CCN(c2ncnc3c2[C@H](C)C[C@H]3O)CC1)c1ccc(Cl)cc1,"Serine/threonine-protein kinase N1 (PKN1, Homo sapiens, UniProt Q16512)","enzyme activity, inhibitor",,IC50,30 nM
Cc1cc(C)cc(C(=O)N2CCCC(C(=O)N(C)C(C)c3ccc(S(N)(=O)=O)cc3)C2)c1 (stereo not shown),CA9,"enzyme activity, inhibitor",,IC50,60 nM
N=C(N)NCCC[C@H](NC(=O)[C@H](CC(=O)O)NC(=O)[C@@H](N)Cc1c[nH]c2ccccc12)C(=O)N[C@@H](Cc1ccccc1)C(=O)NCC(=O)O,Melanocortin receptor 5,"reporter gene, agonist",,EC50,> 100000 nM
CNC(=O)c1ccc(NC(=O)Nc2nc(CC(=O)Nc3ccc(S(N)(=O)=O)cc3)cs2)cc1,CA9,"enzyme activity, inhibitor",,IC50,29.5 nM
CCCCn1c(=O)c2[nH]c(C34CC5CC(CC3C5)C4)nc2n(CCCO)c1=O,Adora1,"ligand displacement, radioligand",cell membranes,Ki,0.368 nM
CC(OC(=O)c1ccc(Cl)c(S(N)(=O)=O)c1)C(=O)NCCc1c[nH]c2ccccc12 (stereo not shown),CA9,"enzyme activity, inhibitor",,IC50,293 nM
N=C(N)NCCC[C@H](NC(=O)[C@H](CC(=O)O)NC(=O)[C@H](Cc1c[nH]c2ccccc12)NC(=O)[C@H](CCCNC(=N)N)NC(=O)[C@@H](N)Cc1ccccc1)C(=O)N[C@@H](Cc1ccccc1)C(=O)O,Melanocortin receptor 5,"reporter gene, agonist",,EC50,6730 nM
Cn1cc(-c2ccc(N3CCN(C(=O)c4ccc(S(N)(=O)=O)c(Br)c4)CC3)c3cc[nH]c23)nn1,CA9,"enzyme activity, inhibitor",,IC50,12.9 nM
CSCC[C@H](NC(=O)[C@@H](NC(=O)[C@@H](N)Cc1ccc(O)cc1)C(C)C)C(=O)NCC(=O)N[C@@H](Cc1c[nH]cn1)C(=O)N[C@@H](Cc1ccccc1)C(=O)N[C@@H](CCCNC(=N)N)C(=O)N[C@@H](Cc1c[nH]c2ccccc12)C(=O)O,Melanocortin receptor 5,"reporter gene, agonist",,EC50,710 nM
Cc1ccc(S(N)(=O)=O)c(C(=O)Nc2ccc(NC(=O)NCC3CCCO3)cc2)c1 (stereo not shown),CA9,"enzyme activity, inhibitor",,IC50,7880 nM
CSCC[C@H](NC(=O)[C@@H](NC(=O)[C@@H](N)Cc1ccc(O)cc1)C(C)C)C(=O)NCC(=O)N[C@@H](Cc1c[nH]cn1)C(=O)N[C@@H](Cc1ccccc1)C(=O)O,Melanocortin receptor 5,"reporter gene, agonist",,EC50,> 100000 nM
NS(=O)(=O)c1cc(C(=O)Nc2ccc(NC(=O)CCN3CCCCC3)cc2)ccc1Cl,CA9,"enzyme activity, inhibitor",,IC50,160 nM
CC(C)CCCC(C)N1CCCn2c1nc1c2c(=O)n(C)c(=O)n1C (stereo not shown),Adora1,"ligand displacement, radioligand",cell membranes,Ki,7690 nM
